Marks after values point to notes of the source that are not given here.
How the values were obtained:
dopamine D4.2 receptor = biological target: T1, dopamine D4.2 receptor (Homo sapiens, UniProt P21917, DEL265-296); experiment: Dopamine D4.2 receptor radioligand binding; conditions: 10 μM, human recombinant CHO-K1 cells
T1 sequence (P21917 with tags, fused parts or gaps DEL265-296): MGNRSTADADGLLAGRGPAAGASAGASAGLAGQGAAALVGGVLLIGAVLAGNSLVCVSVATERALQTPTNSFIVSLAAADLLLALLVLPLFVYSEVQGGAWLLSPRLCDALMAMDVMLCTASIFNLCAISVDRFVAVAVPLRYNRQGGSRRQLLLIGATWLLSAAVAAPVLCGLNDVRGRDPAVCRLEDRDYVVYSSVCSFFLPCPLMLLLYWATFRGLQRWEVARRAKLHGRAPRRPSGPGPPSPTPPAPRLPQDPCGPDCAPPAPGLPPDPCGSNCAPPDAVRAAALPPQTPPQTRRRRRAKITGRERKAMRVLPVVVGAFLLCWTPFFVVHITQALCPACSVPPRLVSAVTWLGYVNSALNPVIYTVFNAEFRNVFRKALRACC
Outline: (§1)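 Human recombinant receptors expressed in CHO cells (D1, D2L) or CHO-K1 cells (D4.2) were used in radioligand binding assays with [3H]SCH-23390 (D1), [3H]spiperone (D2L) or [3H]dopamine (D4.2). The test compound or its metabolite was tested at a single concentration of 10 μM. Results are expressed as percent inhibition of specific binding.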

platelet aggregation = conditions: humans, 100 mg b.i.d., at 4, 12 and 24 h; cited from earlier work
[1] = Body weight and food consumption in rat 2 year carcinogenicity study; type: in vivo
Outline: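 Seven-week-old Wistar Han rats, 50 per sex per group, gavaged daily for 2 years with 0, 20, 60 or 180 (female)/120 (male) mg/kg/day. Vehicle was 1% carboxymethylcellulose with 0.1% polysorbate 80 (w/v) at 5 mL/kg. Body weights taken pretreatment, daily to Week 13, then weekly. Analysis by Hartley's jackknifed F-max test and Fisher's F-protected t-test.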

Protein binding, rat = type: in vitro ADME
[2] = test system: estradiol-induced prolactin release; experiment: Ovariectomized rat estradiol-induced prolactin release; type: in vivo; conditions: ovariectomized female rats, 180 mg/kg/day
Outline: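 Female Han Wistar rats (350–375 g) were ovariectomized and given jugular and femoral vein catheters, then recovered 7–14 days. Test compound (180 mg/kg/day) or vehicle (1% sodium CMC in 0.1% polysorbate 80) was given orally for 4 days (n = 10/group). On Day 4, estradiol (2 μg/rat) was given IV 1 h post-dose. Remote femoral blood was sampled to 5 h. Plasma prolactin was measured by ELISA. Baseline-subtracted AUC was log-transformed and compared by t-test.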

dopamine D2L receptor = dopamine D2L receptor (Homo sapiens, UniProt P14416); experiment: Dopamine D2L receptor radioligand binding; conditions: 10 μM, human recombinant CHO cells
Sequence of dopamine D2L receptor (P14416 whole entry): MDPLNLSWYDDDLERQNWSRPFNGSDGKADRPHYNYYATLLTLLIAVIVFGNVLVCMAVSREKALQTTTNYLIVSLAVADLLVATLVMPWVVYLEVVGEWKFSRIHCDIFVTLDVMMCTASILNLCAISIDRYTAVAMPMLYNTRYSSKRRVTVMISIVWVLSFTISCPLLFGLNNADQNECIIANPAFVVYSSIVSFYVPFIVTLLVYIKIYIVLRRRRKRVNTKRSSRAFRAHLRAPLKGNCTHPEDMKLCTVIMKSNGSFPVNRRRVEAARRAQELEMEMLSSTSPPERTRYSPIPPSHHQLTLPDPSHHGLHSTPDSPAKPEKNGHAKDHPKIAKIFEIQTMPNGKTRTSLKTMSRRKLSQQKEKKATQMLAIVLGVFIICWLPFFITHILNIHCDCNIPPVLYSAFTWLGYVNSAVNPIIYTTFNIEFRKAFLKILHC
Outline: as §1

dopamine D1 receptor = dopamine D1 receptor (Homo sapiens, UniProt P21728); experiment: Dopamine D1 receptor radioligand binding; conditions: 10 μM, [3H] SCH-23390, human recombinant CHO cells
Sequence of dopamine D1 receptor (P21728 whole entry): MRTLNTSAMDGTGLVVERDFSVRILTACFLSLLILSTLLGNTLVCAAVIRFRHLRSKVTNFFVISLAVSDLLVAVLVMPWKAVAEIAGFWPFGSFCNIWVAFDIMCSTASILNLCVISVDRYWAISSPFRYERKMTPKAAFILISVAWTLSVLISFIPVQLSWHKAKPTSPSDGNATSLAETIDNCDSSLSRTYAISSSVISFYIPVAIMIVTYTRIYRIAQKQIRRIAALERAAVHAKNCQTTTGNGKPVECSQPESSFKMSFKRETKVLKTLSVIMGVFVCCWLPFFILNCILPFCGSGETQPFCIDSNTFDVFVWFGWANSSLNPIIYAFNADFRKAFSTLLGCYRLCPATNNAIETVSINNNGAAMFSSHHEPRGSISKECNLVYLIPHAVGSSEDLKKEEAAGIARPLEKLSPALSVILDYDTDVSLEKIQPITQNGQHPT
Outline: as §1

Wistar rats = experiment: Tumor findings in rat 2-year carcinogenicity bioassay; type: in vivo; conditions: female rats, 2 years
Outline: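 Wistar Han rats, 50 per sex per group (100 control females), started at seven weeks old and gavaged daily for 2 years at 0, 20, 60 or 180 mg/kg/day (females) in 1% carboxymethylcellulose/0.1% polysorbate 80. Full tissue list was paraffin-embedded, H&E-stained, examined microscopically and peer reviewed. Histology analysed by two-tailed Fisher's exact test; tumours by multiple testing at 5% significance.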

[3] = test system: L5178Y/TK + 1 mouse lymphoma cells; experiment: Mouse lymphoma in vitro assay; type: cell-based
Outline: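 Genotoxicity screens. Ames: Salmonella strains exposed to 3–3000 μg/plate with and without metabolic activation; read-out was reverse-mutation frequency. Mouse lymphoma: L5178Y/TK+ cells treated for 4 h with S9 (15.7–41.8 μg/mL), for 4 h without S9 (5.23–15.7 μg/mL), and for 24 h without S9; read-out was clone number. Micronucleus: male and female Alderly Park rats given 2000 mg/kg; micronuclei scored 24 or 48 h post-dose.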

Protein binding, human = type: in vitro ADME
[4] = biological target: human dopamine transporter (Homo sapiens, UniProt Q01959); experiment: Dopamine transporter radioligand binding
Sequence of human dopamine transporter (Q01959 whole entry): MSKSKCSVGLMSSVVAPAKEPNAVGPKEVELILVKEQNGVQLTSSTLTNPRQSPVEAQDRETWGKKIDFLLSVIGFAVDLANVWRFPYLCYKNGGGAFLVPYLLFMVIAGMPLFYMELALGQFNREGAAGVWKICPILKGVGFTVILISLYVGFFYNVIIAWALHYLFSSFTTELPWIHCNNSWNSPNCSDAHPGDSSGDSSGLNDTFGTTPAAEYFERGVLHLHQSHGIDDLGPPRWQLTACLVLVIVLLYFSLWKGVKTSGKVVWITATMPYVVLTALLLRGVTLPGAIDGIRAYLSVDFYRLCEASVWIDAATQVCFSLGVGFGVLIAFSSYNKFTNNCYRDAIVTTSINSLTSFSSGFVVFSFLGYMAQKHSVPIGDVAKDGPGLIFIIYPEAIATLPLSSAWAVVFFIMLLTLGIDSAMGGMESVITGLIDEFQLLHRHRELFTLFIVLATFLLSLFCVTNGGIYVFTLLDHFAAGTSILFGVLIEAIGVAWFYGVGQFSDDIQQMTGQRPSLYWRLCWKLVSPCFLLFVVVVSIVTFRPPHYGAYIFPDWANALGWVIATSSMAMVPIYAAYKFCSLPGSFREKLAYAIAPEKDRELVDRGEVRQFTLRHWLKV
Outline: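 Radioligand displacement of RTI-55 from human dopamine transporter expressed in recombinant CHO-K1 cells. Screened first at 10 μM as percent inhibition of specific binding. Then tested at 10 ascending concentrations in half-log steps. IC50 and Hill coefficient from non-linear least-squares regression; Ki by Cheng–Prusoff; four repeats. IC50 then compared with free systemic Cmax.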

[5] = Rat free systemic exposure in carcinogenicity study; type: in vivo
Outline: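 Satellite carcinogenicity rats (10 per sex per dose) dosed orally at 20, 60 or 180/120 mg/kg/day. Heparinised blood taken on Days 1 and 3 and in Weeks 26 and 52, at 2–24 h post-dose (3 rats per sex per time point). Analysed by protein precipitation and LC-MS/MS.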

[6] = Plasma exposure in ovariectomized rat study; type: in vivo; conditions: Ticagrelor 180 mg/kg/day, Day 1, 5 h post dose
Outline: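 Female Han Wistar rats (350–375 g) ovariectomized and fitted with jugular and femoral vein catheters, then housed tethered at 23 ± 1 °C. Dosed orally at 180 mg/kg/day in 1% sodium carboxymethylcellulose/0.1% polysorbate 80, n = 10 per group. On Day 1, 0.5 mL blood taken 5 h post-dose into lithium heparin; exposure measured by protein precipitation and LC-MS/MS.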

Plasma exposure = type: in vivo, rat; conditions: carcinogenicity bioassay, Ticagrelor 180 mg/kg/day

Structure (SMILES): CCCSc1nc(N[C@@H]2C[C@H]2c2ccc(F)c(F)c2)c2nnn([C@@H]3C[C@H](OCCO)[C@@H](O)[C@H]3O)c2n1 [Ticagrelor]
- Inhibition of radioligand binding at the D4.2 receptor (dopamine D4.2 receptor): neither Ticagrelor nor metabolite caused inhibition
- Inhibition of platelet aggregation (platelet aggregation): greater than 90%
- Body weight lower than the control group by the end of study ([1]; female rats, 180 mg/kg/day): approximately 20%
- Food consumption ([1]; female rats, 180 mg/kg/day): significantly decreased food consumption in 10 out of the last 14 measurements
- Food consumption ([1]; male rats): no consistent food consumption differences
- Body weight difference from the control group at the end of the study ([1]; male rats, high dose group (120 mg/kg/day)): ≤ 10%
- fraction unbound (Protein binding, rat): 0.01
- Effect on estradiol-induced prolactin release [2]: all but completely blocked the estradiol-induced prolactin release
- Inhibition of radioligand binding at the D2L receptor (dopamine D2L receptor): neither Ticagrelor nor metabolite caused inhibition
- Inhibition of radioligand binding at the D1 receptor (dopamine D1 receptor): neither Ticagrelor nor metabolite caused inhibition
- Mammary fibroadenoma incidence (Wistar rats; 20 mg/kg/day): 22 percentage
- Pituitary hyperplasia and adenoma incidence (Wistar rats; 20 mg/kg/day): 64 percentage
- Uterine adenocarcinoma incidence (Wistar rats; 20 mg/kg/day): 10 percentage
- Uterine adenosquamous carcinoma incidence (Wistar rats; 20 mg/kg/day): 0 percentage
- Uterine squamous cell carcinoma incidence (Wistar rats; 20 mg/kg/day): 0 percentage
- Mammary fibroadenoma incidence (Wistar rats; 60 mg/kg/day): 16 percentage
- Pituitary anterior lobe adenoma in decedent rats (Wistar rats; 60 mg/kg/day): 53 percentage
- Pituitary hyperplasia and adenoma incidence (Wistar rats; 60 mg/kg/day): 73 percentage
- Uterine adenocarcinoma incidence (Wistar rats; 60 mg/kg/day): 12 percentage
- Uterine adenosquamous carcinoma incidence (Wistar rats; 60 mg/kg/day): 2 percentage
- Uterine squamous cell carcinoma incidence (Wistar rats; 60 mg/kg/day): 0 percentage
- Mammary fibroadenoma incidence (Wistar rats; 180 mg/kg/day): 2 ^* percentage
- Pituitary anterior lobe adenoma in decedent rats (Wistar rats; 180 mg/kg/day): 35 ^* percentage
- Pituitary hyperplasia and adenoma incidence (Wistar rats; 180 mg/kg/day): 50 ^* percentage
- Uterine adenocarcinoma incidence (Wistar rats; 180 mg/kg/day): 42 ^*** percentage
- Uterine adenosquamous carcinoma incidence (Wistar rats; 180 mg/kg/day): 4 percentage
- Uterine squamous cell carcinoma incidence (Wistar rats; 180 mg/kg/day): 2 percentage
- Mouse lymphoma in vitro: Conclusion [3]: Negative
- Mouse lymphoma in vitro: Results ([3]; 15.7–41.8 μg/mL (4 h + S9), 5.23–15.7 μg/mL (4 h − S9), 15.7–36.6 (24 h − S9)): No increased number of clones associated with treatment
- fraction unbound (Protein binding, human): 0.008
- Inhibition of the dopamine transporter at free systemic Cmax levels ([4]; at human free systemic Cmax): minimal inhibition
- Inhibition of the dopamine transporter at free systemic Cmax levels ([4]; at rat free systemic Cmax): > 50%
- Rat free systemic exposure maximal concentration (Cmax) ([5]; high dose group, based on 99.0% protein binding): 502 nM
- Rat free systemic exposure Cmax ([5]; low dose group): 43 nM
- Rat free systemic exposure Cmax ([5]; mid dose group): 157 nM
- Plasma exposure (mean ± SD) [6]: 33.2 ± 10.6 µM
- Plasma exposure (mean ± SD) (Plasma exposure; Day 1, 5 h post dose): 35.9 ± 17.9 µM
- Plasma exposure (mean ± SD) (Plasma exposure; Week 26, 5 h post dose): 37.9 ± 10.5 µM
